Shown are actives, neighbours in structure and some others; about 2.4% of the full set was active somewhere.
Ins promoter up = insulin promoter activators in MIN6 cells, imaging, high-content screening, mouse beta cells; MIN6 insulin promoter-GFP reporter; hits give high values; z-score at 5 µM; hit rate 0.3% among 190,000;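 active = z-score above 3 at 5 µM with at least 500 cells counted in the well; inconclusive = wells under 500 cells, flagged as cytotoxic or low count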
HTR2A ag = mouse Htr2a agonists via beta-arrestin recruitment, primary screen, cell-based, luminescence | AID 624169, 2012 | hit rate 0.66% among 360,000 | 5-hydroxytryptamine receptor 2A (Mus musculus), P35363 | activation, % at 7.6 µM | CHO-K1 mHTR2A beta-arrestin complementation; percent of 30 µM serotonin response;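 active = activation above a run cutoff, the mean activation of all tested compounds plus 3 SD, cut at about 14% in these data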
Target sequence (P35363 whole entry, looked up): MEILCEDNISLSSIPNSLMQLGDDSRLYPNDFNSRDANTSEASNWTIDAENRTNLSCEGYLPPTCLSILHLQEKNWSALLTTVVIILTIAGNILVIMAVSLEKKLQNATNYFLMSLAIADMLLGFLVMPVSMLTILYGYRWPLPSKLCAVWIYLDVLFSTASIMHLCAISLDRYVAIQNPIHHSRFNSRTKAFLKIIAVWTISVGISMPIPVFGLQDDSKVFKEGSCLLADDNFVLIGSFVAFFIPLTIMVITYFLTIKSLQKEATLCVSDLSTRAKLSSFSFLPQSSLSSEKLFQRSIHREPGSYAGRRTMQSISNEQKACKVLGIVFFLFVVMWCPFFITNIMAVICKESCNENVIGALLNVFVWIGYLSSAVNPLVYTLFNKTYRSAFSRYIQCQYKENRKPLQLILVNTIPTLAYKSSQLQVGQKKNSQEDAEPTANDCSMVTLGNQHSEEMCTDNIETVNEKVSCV
MIN6 prolif = inducers of MIN6 beta-cell proliferation, primary screen, ATP luminescence, uHTS. proliferation, % at 10 µM. hit rate 0.29% among 330,000. AID 2380, 2010. MIN6 cells proliferation, ATPlite luminescence, 48 h; cells starved in 0.2% serum; 100% = growth in 10% serum;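 active = compounds whose signal lies at least 3.5 SD above the mean of all wells on their plate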
SR-BI DiI inh = inhibitors of SR-BI mediated HDL lipid uptake, primary screen, ldlA[mSR-BI] cells, fluorescence, single point; hit rate 0.96% among 320,000; ldlA[mSR-BI] CHO cells, DiI-HDL uptake fluorescence, 3 h; AID 488896, 2010; inhibition, % at 12.5 µM;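 active = mean replicate inhibition of at least 70% and a set share of replicates each scoring 70 or more; inconclusive = meets just one of the two criteria; inactive = fails both criteria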
SR-BI uptake up = activators of SR-BI mediated DiI-HDL uptake, primary screen, ldlA[mSR-BI] CHO cells, DiI fluorescence. 3 h; 100 = double the neutral-control signal. activation, % at 12.5 µM. hit rate 0.096% among 320,000;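 active = mean replicate activation of at least 60% and every replicate at or above 60%; inconclusive = mean or all-replicate condition met, but not both; inactive = mean below 60% and not all replicates reaching 60%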
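Test system: SR-BI-overexpressing, LDLR-lacking CHO cells; Medium: Ham's F12 with 0.5% BSA, HEPES 25 mM, pH 7.4; Schedule: 3 h, 37 °C; Technique: bottom-read fluorescence, 550/595 nm.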
Calb FLC = C. albicans growth inhibition with fluconazole, primary screen, CaCi-2 strain, Alamar Blue fluorescence | C. albicans CaCi-2 + fluconazole, 48 h | growth inhibition, % (test concentration not listed) | hit rate 0.57% among 300,000;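 active = growth inhibition above about 58% in most replicates, limit read from the data, passing the limit was not always enough; inconclusive = exactly half the replicates above a set limit; inactive = most replicates below a set limit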;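 also: all wells also contain fluconazole at 8 µg/ml as a sub-toxic cotreatment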
Hits are given with their value; n = inactive; u = inconclusive; x = no result given.

SMILES | Ins promoter up | HTR2A ag | MIN6 prolif | SR-BI DiI inh | SR-BI uptake up | Calb FLC
Cc1ccc(C(=O)c2c(C)oc3c2C(=O)C(=O)c2ccccc2-3)cc1 | n | n | n | n | n | n
CCN(CC)c1ccc(NC(=O)c2ccc3c(c2)c(C)c(C)n3C)cc1 | n | n | n | 90.0 | n | n
CSCCC(NS(=O)(=O)c1cccc(C(F)(F)F)c1)C(=O)Nc1ccccc1N1CCCC1 (configuration not stated) | x | n | n | n | n | n
COc1cc([N+](=O)[O-])ccc1NC(=O)CSc1nc2ccccc2n1-c1ccccc1 | n | x | n | x | x | n
COc1ccc(C(=O)Nc2cccc(OC(=O)c3ccc(C)c(C)c3)c2)cc1 | n | n | n | n | n | n
COc1ccc(/C=N/NC(=O)c2cc3c(ccc4ccccc43)o2)c(OC)c1 | x | n | n | 82.3 | n | n
COc1ccccc1-c1cc2nc(C)c(CCC(=O)NC(C)CCc3ccco3)c(C)n2n1 (configuration not stated) | n | n | n | x | x | n
Cc1ccc2nc(Cl)c3nnnn3c2c1 | n | n | n | n | n | 96.8
Cc1nn(-c2ccccc2)c(N2CCCC2)c1/C=N/NC(=O)c1cc(-c2cccs2)nc2ccccc12 | n | n | n | n | n | n
Cc1ccc(C(=O)NCCn2c(N)c(C#N)c3nc4ccccc4nc32)cc1 | 4.1 | n | n | n | n | n
O=C(NC(=S)NCc1ccccc1)c1ccccc1 | n | n | n | n | 65 | n
CN(C)C(=O)C12CCC(C)(c3nc4ccccc4nc31)C2(C)C (configuration not stated) | 3.42 | n | n | n | n | n
COc1ccc2c(C(=O)CN(C)C3CCCCC3)c[nH]c2c1 | 4.5 | n | n | n | n | n
O=C(CSc1ccc2nnc(CCNC(=O)c3ccccc3)n2n1)NC1CCCC1 | x | n | n | n | n | n
CC1(C)Cc2c(cnn2-c2ccccc2)C(=O)/C1=N\NC(=O)c1ccccc1N | n | n | n | 75 | n | n
COc1ccc([N+](=O)[O-])cc1N/C(=N/S(=O)(=O)c1ccccc1)c1ccccc1 | n | n | n | 72.9 | n | n
Cc1onc(-c2ccccc2)c1C(=O)N/N=C(\N)COc1ccc(Cl)cc1 | n | n | n | x | x | 86.2
COc1ccc(-c2cc(C(=O)NNC(=S)NC(=O)c3c(-c4ccccc4)noc3C)[nH]n2)cc1 | n | n | n | n | n | 81.3
CCNC(=S)Nc1cc2oc3ccccc3c2cc1OC | x | n | n | 83.9 | n | n
COc1cc(CCC(=O)Nc2cc(C)cc(C)c2)cc(OC)c1OC | n | n | n | 83 | n | n
Cc1ccc(SCC(=O)NC(=O)NCCC(C)C)c(C)c1 | n | n | n | n | n | n
CC(OC(=O)CCNS(=O)(=O)c1ccc(Cl)cc1)C(=O)N(C)Cc1ccccc1 (configuration not stated) | x | n | x | x | x | x
Cc1cc2nc3c(nc2cc1C)C1(C(=O)N(C)C)CCC3(C)C1(C)C (configuration not stated) | n | n | n | n | n | n
CC1CC(=O)Nc2ccccc2N1S(=O)(=O)c1ccc(C(F)(F)F)cc1 (configuration not stated) | x | n | n | n | n | n
N#Cc1c(N)n(CCNC(=O)c2ccc(Cl)cc2)c2nc3ccccc3nc12 | n | n | n | n | n | n
SMILES | Ins promoter up | HTR2A ag | MIN6 prolif | SR-BI DiI inh | SR-BI uptake up | Calb FLC
CCC[n+]1c2ccccc2cc2ccccc21 | x | n | n | n | n | 94
Cc1ccc(/C=N/NC(=O)c2c(-c3ccccc3)noc2C)c(O)c1 | x | n | n | 107.7 | n | 112.4
O=C(CSc1nn(-c2ccc(Cl)cc2)c(=S)s1)N1CCN(C(=O)c2ccco2)CC1 | n | n | n | 84 | n | n
COC(=O)c1cc(C(=O)OC)cc(-n2c(C)cc(C(=O)CC#N)c2C)c1 | n | n | n | 76 | n | n
O=C(Cc1ccc(O)cc1)N/N=C/c1cccnc1 | x | n | n | n | n | 101.7
CCC(Sc1nc2ccncc2[nH]1)C(=O)Nc1cc(Cl)ccc1C (configuration not stated) | x | n | n | x | x | n
COc1ccc(OC)c(NC(=O)Nc2nc(C(N)CCc3ccccc3)cs2)c1 (configuration not stated) | x | n | x | x | x | x
CCOC(=O)c1c(NC(=O)C2=C(C)NC(=S)NC2c2ccc(C)cc2)sc(C)c1C (configuration not stated) | n | n | n | 72 | n | n
Cc1cccc(N2CCN(C(=O)C3CCN(c4ncnc5c4nc4n5CCCCC4)CC3)CC2C)c1 (configuration not stated) | x | n | n | 71.1 | n | n
Cc1cccc(C(=O)NC(=S)NCc2ccccc2)c1 | x | n | n | n | n | n
CC(=O)c1ccc(C(=O)N2CCC(CO)(Cc3cccc(C(F)(F)F)c3)CC2)cc1 | n | n | n | n | n | n
Cc1ccc(NS(=O)(=O)c2ccc(CCC(=O)NCCO)cc2)cc1 | n | n | n | n | n | 112
O=C(NC(=O)c1cc([N+](=O)[O-])ccc1Cl)C1=C(N2CCCC2)COC1=O | x | n | n | n | n | x
COc1ccccc1Nc1nc(N)nc(CSc2nccn2C)n1 | n | n | n | n | n | n
COc1cc(C(=O)Nc2nccs2)ccc1OCc1c(C)noc1C | n | n | n | 76 | n | n
Cc1ccc(Cn2cc(CCC(=O)O)c3ccccc32)cc1 | x | n | n | n | n | n
COc1ccc(NC(=O)c2ccc(NC(=O)c3ccco3)cc2)c(OC)c1 | x | n | n | 82 | n | n
C[C@@]12C(=O)N(CC3CCCO3)CC(=O)N1[C@H]1c3cc(Cl)ccc3OC[C@@H]1[C@@H]2c1ccccc1 (some centres not stated) | x | n | n | n | n | x
COc1cc(N/C(N)=N/c2nc(C)cc(C)n2)c(OC)cc1Cl | n | n | n | n | n | n
CC[C@@]1(C(=O)OC)N[C@H](CN(C)C(=O)Nc2ccc(OC)cc2)[C@@H]2C(=O)N(Cc3ccccc3)C(=O)[C@@H]21 | x | n | n | n | n | x
COc1ccccc1/C=N/NC(=O)c1ccc(-c2ccccc2)cc1 | n | n | n | 78.9 | n | n
O=C(COc1ccccc1)N1CCN=C1c1ccccc1 | 3.1 | n | n | n | n | n
CN1CCN(CC(C)(C)NS(=O)(=O)c2ccccc2)CC1 | x | n | n | n | n | x
COc1ccc(C(O)c2nc(-c3ccc(F)c(Cl)c3)cs2)cc1 (configuration not stated) | x | n | x | x | x | x
O=C1/C(=C/c2c[nH]c3ccccc23)CCC/C1=C\c1c[nH]c2ccccc12 | 4.6 | n | n | 89 | n | n
COc1cc2nc(C3CCC3)nc(N3CCN(c4ccccc4OC)CC3)c2cc1OC | n | n | n | n | n | n
